Screening data from PubChem.
Compounds with a hit are over-represented: about 4.7% of the library has one in this group of screens.
MT1-MMP act inh = blockers of MT1-MMP proenzyme processing, primary screen, HT1080 RFP-PRO-GFP cells, GFP/RFP fluorescence; hit rate 0.061% among 360,000; Matrix metalloproteinase-14 (Homo sapiens), P50281; GFP/RFP ratio fluorescence, overnight; percent of plate control window, DMSO zero; GFP/RFP ratio change, % at 20 µM;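 active means GFP/RFP ratio change of at least 30% with cell ATP level not reduced by more than half and red fluorescence within 50% of control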
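Compound: 20 µM single dose, 1% DMSO / System: HT1080 RFP-PRO-GFP cells / Controls: DMSO and RFP-L50D-GFP cell wells / Read-out basis: GFP/RFP fluorescence ratio / Schedule: overnight compound exposure at 37 °C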
MPTP block = mitochondrial permeability transition pore inhibitors, primary screen, biochemical, isolated mouse mitochondria, absorbance; Ca2+ swelling absorbance, 30 min; inhibition, % at 10 µM; hit rate 1.4% among 360,000;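 active means inhibition of 50% or more, scaled per plate between neutral and stimulator controls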;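 further: 0% = DMSO wells given calcium and 100% = 1 mM EGTA wells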
SKN-1 block = suppressors of acrylamide-induced Pgst-4::GFP reporter in worms, primary screen, SKN-1 inhibitor project, whole organism, uHTS, GFP/RFP fluorescence ratio, strain VP596; C. elegans VP596 Pgst-4::GFP/RFP ratio, 24 h; inhibition, % at 21.8 µM; hit rate 0.49% among 360,000; AID 624304, 2012;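 active means interference check ratio from 0.5 to 1.5 plus GFP to RFP signal ratio inhibition reaching or exceeding a fixed threshold, cut at about 30% in these data, passing the limit was not always enough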
ADAM17 inh = ADAM17 inhibitors, primary screen, biochemical, QFRET; Disintegrin and metalloproteinase domain-containing protein 17 (Homo sapiens), P78536; recombinant ADAM17, EDANS/DABCYL FRET peptide cleavage; inhibition, % at 6.95 µM; hit rate 0.83% among 370,000; AID 720648, 2013;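 active means inhibition above the mean of compounds lying between control limits plus 3 SD, set per campaign, cut at about 8.5% in these data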;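 further: 0% = DMSO-only wells as the low control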
ADAM10 inh = human ADAM10 inhibitors, primary screen, biochemical, QFRET, HTS | AID 720582, 2013 | recombinant ADAM10, EDANS/DABCYL FRET peptide cleavage, 3 h | inhibition, % at 7 µM | hit rate 0.62% among 370,000 | Disintegrin and metalloproteinase domain-containing protein 10 (Homo sapiens), O14672;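 active means inhibition above a per-campaign cutoff equal to the mean of compounds falling between control-based bounds plus 3 SD, cut at about 20% in these data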;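 further: 0% = DMSO wells while the 100% control is not disclosed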
Target sequence (O14672 214-748 limits assumed): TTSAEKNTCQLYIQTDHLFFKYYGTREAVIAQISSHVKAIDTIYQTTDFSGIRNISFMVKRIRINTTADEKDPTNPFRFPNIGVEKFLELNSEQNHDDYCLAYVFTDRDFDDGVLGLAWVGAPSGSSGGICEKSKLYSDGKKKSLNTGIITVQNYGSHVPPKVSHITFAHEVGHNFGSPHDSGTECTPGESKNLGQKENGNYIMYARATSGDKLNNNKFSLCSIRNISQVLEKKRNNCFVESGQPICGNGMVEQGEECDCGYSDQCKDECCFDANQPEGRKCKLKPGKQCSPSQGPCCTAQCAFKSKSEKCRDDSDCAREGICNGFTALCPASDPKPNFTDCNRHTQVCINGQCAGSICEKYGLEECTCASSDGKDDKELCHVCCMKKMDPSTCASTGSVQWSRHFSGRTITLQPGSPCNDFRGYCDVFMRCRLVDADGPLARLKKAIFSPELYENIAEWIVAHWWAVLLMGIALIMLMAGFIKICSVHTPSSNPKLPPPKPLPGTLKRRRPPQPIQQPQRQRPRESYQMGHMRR
NR3A LBD binder = binders of NR3A ligand-binding domain, primary screen, biophysical, differential scanning fluorimetry, uHTS | Glutamate receptor ionotropic, NMDA 3A (GRIN3A) ligand-binding domain | NR3A LBD differential scanning fluorimetry, Tm shift; 0% = protein alone, 100% = glycine-bound protein | Tm shift relative to glycine control, % at 25 µM | hit rate 2.5% among 340,000 | AID 1259313, 2017;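 active means melting temperature shift of at least 10% of the positive control shift, at one fixed dose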
Rh123 counter = fluorescence retest of MPTP screen hits in isolated mitochondria, single concentration. inhibition, % at 10 µM. membrane potential, Rhodamine 123 fluorescence. shares compounds with MPTP block. hit rate 78% among 5,000; in the data active means inhibition above about 22%;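 further: 0% = DMSO vehicle and 100% = positive control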
MPTP abs DR = mitochondrial permeability transition pore inhibitors, dose response, biochemical, absorbance, uHTS hits. shares compounds with MPTP block. isolated mitochondria swelling. IC50, µM. hit rate 58% among 780; in the data active means IC50 below about 20 µM
MPTP counter DR = fluorescent counter-screen in isolated mitochondria, dose response, counter-screen for MPTP inhibitor project, biochemical, fluorescence, uHTS hits | shares compounds with MPTP block | isolated mitochondria counterscreen, fluorescence read-out | IC50, µM | hit rate 49% among 780 | AID 651564, 2012; in the data active means IC50 below about 80 µM
Starred values were filed as active, the others as inactive; i = inactive; / = not tested or not shown.

SMILES	MT1-MMP act inh	MPTP block	SKN-1 block	ADAM17 inh	ADAM10 inh	NR3A LBD binder	Rh123 counter	others
Cc1ccc(CNC(=O)c2ccc(Cn3nc(C)cc3C)o2)cc1	4	0	16	-3	-5	3	/
O=C(NCc1ccc2c(c1)OCO2)Nc1cccc(Cl)c1	-1	5	-26	4	13	-5	/
CCOC(=O)c1ccc(-c2c(C(=O)OCC)oc3cc(O)c(CC)cc3c2=O)o1	5	82*	6	1	5	-2	86*
O=C(Nc1ccc(Cl)cc1)Nc1nnc(CSCc2ccccc2)s1	-2	97*	-9	0	3	-6	60*
CCOc1ccccc1NC(=O)Cn1nnc(C(=O)NCCc2ccc(OCC)c(OCC)c2)c1N	0	-1	1	0	-7	0	/
CCN(CC)c1ccc(/C=C(/C#N)c2nc3ccc(C)cc3[nH]2)c(OC(C)C)c1	-424	83*	18	4	12	-20	52*
CC(C)NCC(O)Cn1c2c(c3ccccc31)CCc1c-2cnn1-c1ccccc1 (configuration not stated)	11	87*	30	-151	-405	-5	-17
Cc1ccc(Cl)cc1-c1cc(C(=O)NCc2ccc(C(F)(F)F)cc2)[nH]n1	2	52*	7	2	5	/	96*
C=CCSc1nsc(NC(=O)Nc2ccc(F)cc2)n1	-12	98*	8	2	5	28*	78*
O=C(NCCCN1CCN(c2ccc(F)cc2)CC1)c1cccc(N2CCCC2=O)c1	-1	0	0	-6	-1	0	/
COc1ccc(NCC(=O)N/N=C/c2c(C)nn(Cc3ccccc3)c2Cl)cc1	4	1	10	1	7	-5	/
O=C(c1ccccc1)c1ccc(Cn2cc(-c3ccccc3)nn2)cc1	13	85*	5	6	14	-11	99*
FC(F)(F)Oc1ccc(NC(=S)Nc2ccccc2N2CCOCC2)cc1	1	90*	1	-2	-3	-7	81*
COc1ccc(S(=O)(=O)Nc2ccc(C(F)(F)F)cc2)cc1OC	2	2	13	0	4	-11	/
Cc1sc2ncnc(NCC(O)c3ccc([N+](=O)[O-])cc3)c2c1C (configuration not stated)	-2	92*	15	3	-6	-4	91*
CCOc1ccc(NC(=O)c2ccc(S(=O)(=O)N3CCOCC3)cc2)cc1	0	1	4	0	1	-27	/
CC1=C(C(=O)OCc2ccccc2)C(c2cccc([N+](=O)[O-])c2)NC(=O)N1CCCCCC(=O)O (configuration not stated)	7	0	6	-3	0	1	/
Cc1ccc(NC(=O)C2C(c3ccccc3)C2(Cl)Cl)c(C)c1 (configuration not stated)	5	53*	2	6	12	-7	62*
COc1ccc(C(OCC(O)CNC(C)c2ccccc2)c2ccc(OC)cc2)cc1 (configuration not stated)	3	97*	2	1	0	-1	-7	MPTP abs DR=7.5*;MPTP counter DR=>80
CN(CC(=O)Nc1ccc(C#N)cc1)Cc1ccc(Cl)c(Cl)c1	0	1	12	0	-2	-10	/
CSc1ccc(CN(C)Cc2cc(=O)oc3c(C)c(C)ccc23)cc1	-2	30	-3	-1	8	0	/
CCN(CC)S(=O)(=O)c1ccc(NS(=O)(=O)c2ccc(C)c(C)c2)cc1	3	7	13	0	-6	-8	/
CC(C)(C)OC(=O)N/N=C/c1cc(N=Nc2ccccc2)ccc1O	8	96*	-1	-2	-3	6	69*
Cc1ccc(S(=O)(=O)N(C)C)cc1NC(=S)NC(C)CCC(C)C (configuration not stated)	5	57*	-2	2	3	-25	73*
Cc1cccc(C)c1NC(=S)NCCSc1ccc(Cl)cc1	-2	82*	1	6	11	-5	86*
SMILES	MT1-MMP act inh	MPTP block	SKN-1 block	ADAM17 inh	ADAM10 inh	NR3A LBD binder	Rh123 counter	others
COC(=O)c1cc(S(=O)(=O)NCC2CCN(Cc3ccc(F)cc3)CC2)cn1C	-1	-1	8	1	6	2	/
CC(NC(=S)NCc1ccc(F)cc1)C12CC3CC(CC(C3)C1)C2 (configuration not stated)	-6	80*	2	0	0	4	90*
O=C(CSc1ccc2nnc(CCNC(=O)c3ccccc3)n2n1)Nc1ccccc1F	-6	1	2	-5	1	1	/
c1cncc(C2Nc3ccccc3-c3nc4ccccc4n32)c1 (configuration not stated)	-23	59*	19	i	i	-13	88*
O=C(CNCc1ccccc1)Nc1ccc(Oc2ccccc2)cc1	0	66*	-1	2	9	-1	-11	MPTP abs DR=i;MPTP counter DR=43*
[O-]/C(=C(\C(=S)Nc1ccc(SC(F)F)cc1)[n+]1cccc(CO)c1)c1ccc(Cl)s1	-4	101*	3	4	7	2	85*
C[C@@H]1CCCCO[C@H](CN(C)Cc2ccc3c(c2)OCO3)[C@H](C)CN([C@@H](C)CO)C(=O)c2cc(NC(=O)c3ccccc3)ccc2O1	-3	0	-18	-2	-9	/	/
NC(=O)[C@@H]1CCCN1C(=O)c1ccc2oc(CCc3ccccc3)nc2c1	1	0	5	-2	4	1	/
Fc1cccc2sc(Nc3nnc(-c4ccccc4)o3)nc12	7	76*	5	-17	-114	-11	76*
CN(C)c1ccnc(-n2cccc2/C=N/O)c1C#N	-2	1	-5	0	8	1	/
COc1ccc(CN(CC2CCCO2)S(=O)(=O)c2ccc(-n3cnnn3)c(OC)c2)cc1 (configuration not stated)	-2	0	-7	-1	-6	0	/
